According to ChEMBL document CHEMBL1157161, “N-1H-benzimidazol-5-ylbenzenesulfonamide derivatives as potent hPXR agonists” (Bioorg Med Chem, 2008):

Key:
[1] = target: T1, Nuclear receptor subfamily 1 group I member 2 (Homo sapiens, UniProt O75469); experiment: Agonist activity at human pregnane X receptor expressed in HGPXR reporter cells; format: functional, cell-based
T1 sequence (O75469 whole entry): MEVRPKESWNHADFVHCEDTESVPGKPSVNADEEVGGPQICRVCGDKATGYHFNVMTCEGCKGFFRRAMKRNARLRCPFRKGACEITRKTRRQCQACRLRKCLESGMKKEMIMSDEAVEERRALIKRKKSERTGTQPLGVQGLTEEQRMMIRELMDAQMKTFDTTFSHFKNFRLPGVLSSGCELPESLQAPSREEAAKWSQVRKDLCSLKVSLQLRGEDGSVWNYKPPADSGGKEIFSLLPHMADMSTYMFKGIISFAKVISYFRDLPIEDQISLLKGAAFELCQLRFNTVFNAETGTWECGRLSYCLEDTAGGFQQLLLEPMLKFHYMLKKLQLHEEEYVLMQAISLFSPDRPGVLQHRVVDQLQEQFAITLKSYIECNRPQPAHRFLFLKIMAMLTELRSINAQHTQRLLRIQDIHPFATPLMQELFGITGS

Hepatocyte [2] = experiment: Induction of […] mRNA expression in human hepatocyte FT269 at 1 uM after 24 hrs by RT-PCR relative to control; format: functional
How it was run: (§1)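 Primary adult human hepatocytes from lobectomy segments, plated on collagen in Williams' E/Ham's F-12 (1:1) defined medium; 24 h exposure begun 48 h after plating, vehicle DMSO 0.1%. Total RNA extracted with TRIzol, cDNA from 1 µg using random hexamers (42 °C, 60 min). Target mRNA quantified by real-time PCR in duplicates, comparative Ct method. Result given as fold induction over DMSO-treated cells ± standard error.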

Hepatocyte [3] = experiment: Induction of CYP3A4 mRNA expression in human hepatocyte FT272 at 1 uM after 24 hrs by RT-PCR relative to control; format: functional; how it was run: as §1
Hepatocyte [4] = experiment: Induction of […] mRNA expression in human hepatocyte FT272 at 1 uM after 24 hrs by RT-PCR relative to control; format: functional; how it was run: as §1
Hepatocyte [5] = experiment: Induction of CYP3A4 mRNA expression in human hepatocyte FT269 at 1 uM after 24 hrs by RT-PCR relative to control; format: functional; how it was run: as §1
[6] = target: T1, Nuclear receptor subfamily 1 group I member 2; experiment: Protection of human pregnane X receptor against proteolytic digestion in presence of trypsin
Hepatocyte [7] = experiment: Induction of CYP3A4 mRNA expression in human hepatocyte FT271 at 1 uM after 24 hrs by RT-PCR relative to control; format: functional; how it was run: as §1
Hepatocyte [8] = experiment: Induction of […] mRNA expression in human hepatocyte FT271 at 1 uM after 24 hrs by RT-PCR relative to control; format: functional; how it was run: as §1
Hepatocyte [9] = experiment: Induction of […] mRNA expression in human hepatocyte FT268 at 1 uM after 24 hrs by RT-PCR relative to control; format: functional; how it was run: as §1
Hepatocyte [10] = experiment: Induction of CYP3A4 mRNA expression in human hepatocyte FT268 at 1 uM after 24 hrs by RT-PCR relative to control; format: functional; how it was run: as §1

| SMILES | EC50 [1] | further results |
| --- | --- | --- |
| O=[N+]([O-])c1ccccc1S(=O)(=O)Nc1ccc2c(c1)ncn2Cc1ccccc1 | 271 nM |  |
| O=C(Cc1cccc2ccccc12)Nc1ccc2c(c1)ncn2Cc1ccccc1 | 217 nM |  |
| O=S(=O)(Nc1ccc2c(c1)ncn2-c1ccc2ccccc2c1)c1ccccc1Cl | 385 nM |  |
| O=[N+]([O-])c1ccc(S(=O)(=O)Nc2ccc3c(c2)ncn3Cc2ccccc2)cc1 | 336 nM |  |
| Cc1c(C)c(C)c(S(=O)(=O)Nc2ccc3c(c2)ncn3-c2ccc3ccccc3c2)c(C)c1C | 55 nM |  |
| O=C(Cc1ccccc1Cl)Nc1ccc2c(c1)ncn2Cc1ccccc1 | 515 nM |  |
| O=S(=O)(Nc1ccc2ncn(Cc3ccccc3)c2c1)c1ccccc1Cl | 340 nM |  |
| O=C(Nc1ccc2c(c1)ncn2Cc1ccccc1)Nc1cccc2ccccc12 | > 5000 nM |  |
| Cc1c(C)c(C)c(S(=O)(=O)Nc2ccc3c(c2)ncn3Cc2ccccc2)c(C)c1C | 0.7 nM | Ratio (Hepatocyte [2]): 14.89; Ratio (Hepatocyte [3]): 32.59; Ratio (Hepatocyte [4]): 11.41; Ratio (Hepatocyte [5]): 29.02; EC50 [6]: 8.04 nM; Ratio (Hepatocyte [7]): 14.91; Ratio (Hepatocyte [8]): 4.86 |
| O=S(=O)(Cc1ccccc1Cl)Nc1ccc2c(c1)ncn2Cc1ccccc1 | 176 nM |  |
| O=S(=O)(Nc1ccc2c(c1)ncn2Cc1ccccc1)c1ccc(-c2ccccc2)cc1 | 388 nM |  |
| CC(c1ccccc1)n1cnc2cc(NS(=O)(=O)Cc3ccccc3Cl)ccc21 (racemic) | 49 nM | EC50 [6]: 809 nM |
| Cc1ccccc1S(=O)(=O)Nc1ccc2c(c1)ncn2Cc1ccccc1 | 45 nM |  |
| CCCCCCn1cnc2cc(NS(=O)(=O)c3ccccc3Cl)ccc21 | 55 nM |  |
| CCOP(=O)(OCC)C(=Cc1cc(C(C)(C)C)c(O)c(C(C)(C)C)c1)P(=O)(OCC)OCC |  | Ratio (Hepatocyte [2]): 3.74; Ratio (Hepatocyte [3]): 24.01; Ratio (Hepatocyte [4]): 3.91; Ratio (Hepatocyte [9]): 3.26; Ratio (Hepatocyte [5]): 10.9; Ratio (Hepatocyte [7]): 11.84; Ratio (Hepatocyte [10]): 4.02; Ratio (Hepatocyte [8]): 2 |
| O=S(=O)(Nc1ccc2c(c1)ncn2Cc1ccccc1)c1ccccc1Br | 20 nM |  |

| SMILES | EC50 [1] | further results |
| --- | --- | --- |
| O=S(=O)(Nc1ccc2c(c1)ncn2Cc1ccccc1)c1ccc2ccccc2c1 | 51 nM |  |
| Cc1cc(C)cc(S(=O)(=O)Nc2ccc3c(c2)ncn3Cc2ccccc2)c1 | 33 nM |  |
| O=C(Cc1ccc2ccccc2c1)Nc1ccc2c(c1)ncn2Cc1ccccc1 | > 5000 nM |  |
| CCCc1ccc(S(=O)(=O)Nc2ccc3c(c2)ncn3Cc2ccccc2)cc1 | 52 nM |  |
| CC(C)(C)c1ccc(S(=O)(=O)Nc2ccc3c(c2)ncn3Cc2ccccc2)cc1 | 42 nM |  |
| O=S(=O)(Cc1ccccc1Cl)Nc1ccc2c(ccn2Cc2ccccc2)c1 | 197 nM |  |
| CCCCCCn1cnc2cc(NS(=O)(=O)c3c(C)c(C)c(C)c(C)c3C)ccc21 | 13 nM |  |
| O=S(=O)(Nc1ccc2c(c1)ncn2Cc1ccccc1)c1ccccc1F | 101 nM |  |
| O=C(Nc1ccc2c(c1)ncn2Cc1ccccc1)Nc1ccccc1[N+](=O)[O-] | > 5000 nM |  |
| O=C(Nc1ccc2c(c1)ncn2Cc1ccccc1)Nc1ccccc1Cl | 1480 nM |  |
| O=[N+]([O-])c1ccccc1CS(=O)(=O)Nc1ccc2c(c1)ncn2Cc1ccccc1 | 428 nM |  |
| O=S(=O)(Nc1ccc2c(c1)ncn2Cc1ccccc1)c1ccccc1Cl | 23 nM | Ratio (Hepatocyte [2]): 10.46; Ratio (Hepatocyte [3]): 36.06; Ratio (Hepatocyte [4]): 11.83; Ratio (Hepatocyte [9]): 3.02; Ratio (Hepatocyte [5]): 17.04; EC50 [6]: 157 nM; Ratio (Hepatocyte [7]): 9.97; Ratio (Hepatocyte [10]): 7.23; Ratio (Hepatocyte [8]): 3.05 |
| Cc1cc(C)c(S(=O)(=O)Nc2ccc3c(c2)ncn3Cc2ccccc2)c(C)c1 | 1.5 nM | Ratio (Hepatocyte [3]): 31.68; Ratio (Hepatocyte [4]): 7.55; EC50 [6]: 8.05 nM; Ratio (Hepatocyte [7]): 15.58; Ratio (Hepatocyte [8]): 1.89 |
| O=S(=O)(Cc1ccccc1Cl)Nc1ccc2ncn(Cc3ccccc3)c2c1 | 376 nM |  |
| O=S(=O)(Nc1ccc2c(c1)ncn2Cc1ccccc1)c1cccc2ccccc12 | 20 nM |  |
